# NALP3 yeast inh: NALP3 inflammasome inhibitors in reconstituted yeast, primary screen, luminescence, uHTS; Yeast reconstituted NLRP3/ASC/caspase-1, beta-gal luminescence, 24 h; inhibition, % at 10 µM; 330,000 tested, 0.39% active;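 active = inhibition of 50% or more; inactive = inhibition below 50%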
# Calb FLC: C. albicans growth inhibition with fluconazole, primary screen, CaCi-2 strain, Alamar Blue fluorescence | growth inhibition, % (test concentration not listed) | C. albicans CaCi-2 + fluconazole, 48 h | 300,000 tested, 0.57% active | AID 1979, 2009;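 active = growth inhibition above about 58% in most replicates, limit read from the data, passing the limit was not always enough; inconclusive = exactly half the replicates above a set limit; inactive = most replicates below a set limit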;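 also: all wells also contain fluconazole at 8 µg/ml as a sub-toxic cotreatment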
# ATG4B inh: ATG4B protease inhibitors, primary screen, biochemical, fluorescence, uHTS; 340,000 tested, 0.51% active; ATG4B cleavage of LC3-PLA2, NBD-HPC fluorescence, 1 h; Cysteine protease ATG4B (Homo sapiens), Q9Y4P1; inhibition, % at 8.33 µM; in the data active = inhibition above about 40%
# Target sequence (Q9Y4P1 whole entry, looked up): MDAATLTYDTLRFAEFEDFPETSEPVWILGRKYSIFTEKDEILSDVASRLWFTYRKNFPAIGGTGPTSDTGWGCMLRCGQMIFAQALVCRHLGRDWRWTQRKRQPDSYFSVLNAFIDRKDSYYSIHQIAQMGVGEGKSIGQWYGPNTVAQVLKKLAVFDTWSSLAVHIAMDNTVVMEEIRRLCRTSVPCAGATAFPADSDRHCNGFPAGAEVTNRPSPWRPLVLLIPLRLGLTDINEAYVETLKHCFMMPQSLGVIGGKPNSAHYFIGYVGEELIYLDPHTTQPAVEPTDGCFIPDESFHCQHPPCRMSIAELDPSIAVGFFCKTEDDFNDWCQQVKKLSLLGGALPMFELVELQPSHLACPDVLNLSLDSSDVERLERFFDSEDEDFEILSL
# NALP1 yeast inh: NALP1 inflammasome inhibitors in reconstituted yeast, colorimetric, S. cerevisiae, triplicate retest. S. cerevisiae NALP1/ASC/caspase-1 growth, X-gal OD620, 72 h. inhibition, % at 10 µM. 280,000 tested, 0.61% active. AID 2071, 2009; in the data active = inhibition mostly above about 24%, no sharp cut-off; inactive = mostly below about 32%
# ALR inh: inhibitors of human ALR sulfhydryl oxidase, primary screen, biochemical, H2O2 detection, HRP-luminol luminescence, single point. FAD-linked sulfhydryl oxidase ALR (Homo sapiens), P55789. AID 485317, 2010. purified ALR, DTT oxidation. inhibition, % (concentration not given with the values). 290,000 tested, 3.8% active;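 active = mean replicate inhibition above about 79%, with every replicate also reaching it, limit read from the data; inconclusive = only one of the two criteria met; inactive = mean below limit and not every replicate reaching it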
# Target sequence (P55789 whole entry, looked up): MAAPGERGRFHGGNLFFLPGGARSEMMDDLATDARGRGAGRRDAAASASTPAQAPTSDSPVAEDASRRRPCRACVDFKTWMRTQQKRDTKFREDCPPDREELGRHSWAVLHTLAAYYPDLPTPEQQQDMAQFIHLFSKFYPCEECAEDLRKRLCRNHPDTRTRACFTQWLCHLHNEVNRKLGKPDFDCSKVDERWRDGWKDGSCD
# UCH37 inh: inhibitors of human UCH37 deubiquitinase, primary screen, biochemical, Ub-AMC cleavage, fluorescence | 330,000 tested, 0.33% active | inhibition, % (concentration not given with the values) | purified proteasome/UCH37 | AID 588478, 2011;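 active = mean inhibition over replicate wells above about 20%, limit read from the data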
#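 System: Proteasome-associated human UCH37 deubiquitinase; Input: 0.15 nM proteasome in added enzyme buffer; Also added: Ub-AMC substrate from 1 µM stock; Incubation: 30 min compound-proteasome preincubation then 25 min substrate reaction, room temperature; Detection: fluorescence, ex 355 nm, em 460 nm; Read-out: % inhibition of Ub-AMC cleavage fluorescence; Benchmarks: no-proteasome and no-compound wells.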
# A number is an active result; i = inactive; ? = inconclusive; nt = not tested or not shown. This is a sample that favours compounds with a hit; in the whole collection about 4.8% have one here.
SMILES,NALP3 yeast inh,Calb FLC,ATG4B inh,NALP1 yeast inh,ALR inh,UCH37 inh
CCOC(CCn1c(SCc2ccc([N+](=O)[O-])cc2)nc2ccccc2c1=O)OCC,i,i,i,i,i,i
O=C1N[C@H](Cc2ccccc2)COC(=O)[C@@H](Cc2ccc(F)cc2)CC/C=C/C[C@H]1CC(=O)N(CCO)Cc1ccccc1,i,nt,i,nt,i,22.2
COc1cc(OC)cc(C(=O)NC(=S)NNC(=O)[C@H]2C[C@@H]2c2ccccc2)c1,i,i,i,i,99.0,i
CC(=NOCC(=O)NN=Cc1ccccc1O)c1cccs1,nt,nt,nt,nt,nt,i
C=CCNC(=S)NN=Cc1ccc(-c2ccc(Cl)cc2Cl)o1,nt,nt,nt,nt,nt,i
CCc1ccc(-c2csc3[n+]2CCN3C(C)=O)cc1,i,i,i,i,99,i
O=C(N/N=C/c1coc2ccccc2c1=O)c1ccccc1,i,i,i,i,nt,nt
COc1ccc(C(=O)NNS(=O)(=O)c2ccc(OC)cc2)cc1,i,i,i,i,87,i
CCOC(=O)c1c(C)[nH]c(C(=O)C(C)OC(=O)c2ccc(NC(=O)CC#N)cc2)c1C (stereo not given),i,nt,i,nt,99,i
Cc1c(CCCC(=O)O)sc(N)c1C(=O)c1cccc(C(F)(F)F)c1,i,i,i,nt,96,i
Cc1ccc(-c2c(C(=O)NN=CC3CC=CCC3)nnn2-c2nonc2N)cc1 (stereo not given),nt,nt,nt,nt,nt,i
c1ccc(-c2cn3c(n2)-c2ccccc2C3)cc1,i,i,i,nt,95,i
CC(CC(=O)NC1CCCC1)=NNC(=O)Cc1csc(N)n1,nt,nt,nt,nt,nt,i
c1ccc2c(N3CCCCC3)nc(N3CCOCC3)nc2c1,i,i,i,i,nt,i
COc1ccc(OC)c(C=NNC(=O)c2[nH]nc3c2CCc2ccccc2-3)c1,nt,nt,nt,nt,nt,i
c1ccc(N2CCN(c3ccccc3)C2c2ccncc2)cc1,i,i,i,i,86,i
COc1cc(N2CCCC2)c(OC)cc1/C=C(/C#N)c1cccc(F)c1,nt,?,i,43.8,nt,nt
CN(C(=O)CSc1nc2ccccc2s1)c1c(N)n(Cc2ccccc2)c(=O)[nH]c1=O,i,i,i,i,99.0,i
COc1ccc(CNC(=O)CC(C)=NNC(=O)COc2ccccc2)cc1,nt,nt,nt,nt,nt,i
COc1ccc(-c2nn3c(-c4ccco4)nnc3s2)cc1OC,i,i,i,i,i,i
Cc1cc(NC(=O)CSc2ccccn2)no1,i,i,i,i,i,i
Cc1cc(C)nc(NN=Cc2ccccc2OCc2ccc(Br)cc2)n1,nt,nt,nt,nt,nt,i
CSc1ccc(C=NNc2ccc(S(=O)(=O)Nc3ccccc3C(=O)O)cc2[N+](=O)[O-])cc1,i,nt,i,nt,i,22.4
COC(=O)/C(=N/Nc1ccc(C)cc1)N1CCCc2ccccc21,i,i,i,i,99,nt
COc1ccc2nc(C)cc(Nc3ccc(N4CCN(C)CC4)cc3)c2c1,i,i,i,i,96,i
SMILES,NALP3 yeast inh,Calb FLC,ATG4B inh,NALP1 yeast inh,ALR inh,UCH37 inh
Fc1ccc(C=NNC(=S)Nc2ccc(Cl)cc2)cc1F,nt,nt,nt,nt,nt,i
Cc1cc(NC(=O)CSc2c(C)[nH]c3ccccc23)no1,i,i,i,nt,95,i
C/C(C=Nn1c(-c2ccco2)n[nH]c1=S)=C\c1ccco1,nt,nt,nt,nt,nt,i
CCOc1cc(CNc2ncc(-c3ccc(OC)cc3)n2C)ccc1O,i,i,i,i,78,i
CCOc1ccc(Nc2nc3ccccc3n2C)cc1,i,i,i,nt,94,i
CC1CCc2sc(C(=O)NN=Cc3ccc([N+](=O)[O-])cc3)cc2C1 (stereo not given),nt,nt,nt,nt,nt,i
CCOc1ccc(S(=O)(=O)NN=C(C)Cc2ccc(OC)cc2)cc1,nt,nt,nt,nt,nt,i
c1ccc(Nc2ccccc2Nc2ccccn2)nc1,i,i,i,i,89,i
Cc1ccc(NC(=O)CSc2nccn2Cc2ccco2)cc1,i,i,i,i,89.4,i
Cc1ccccc1C(=O)NC(=S)Nc1ccccc1[N+](=O)[O-],i,i,i,i,i,i
CCc1ccc(-c2nc(CS(=O)CC(=O)NC3CC3)c(C)o2)cc1 (stereo not given),i,i,i,i,98,i
O=c1cc(-c2ccc(O)c(O)c2)oc2cc(O[C@@H]3O[C@H](CO)[C@@H](O)[C@H](O)[C@H]3O)cc(O)c12,i,nt,i,nt,99.0,i
COc1ccc(-c2noc(CCC(=O)NCc3ccco3)n2)cc1,i,i,i,i,i,i
C=CCNC(=O)c1onc(CSc2ccc(C)c(C)c2)c1C(=O)O,i,i,i,i,98,i
Cc1ccc(-c2nc3sc(=Cc4ccco4)c(=O)n3n2)cc1,nt,nt,nt,nt,nt,i
Cc1cnc(NC(=O)c2cccs2)s1,i,i,i,34,i,i
COc1cc(OC)c2cc(C(=O)NN=Cc3cccc(OC)c3O)[nH]c2c1,nt,nt,nt,nt,nt,i
COc1cc(OC)c(OC)cc1C=Nn1c(COc2ccccc2)n[nH]c1=S,nt,nt,nt,nt,nt,i
Cc1ccc(N/C=C(\C#N)c2ccc(OCCCF)cc2)cc1,i,i,i,i,i,i
CCOC(=O)N1CCN(C(=O)c2cccc(-n3c(=S)[nH]c4cc(Cl)ccc4c3=O)c2)CC1,i,i,i,i,79,i
CC1CCCCC1NC(=O)c1ccc(S(=O)(=O)NNC(=O)c2ccncc2)cc1 (stereo not given),i,i,i,nt,99,i
Cc1cc(NN=Cc2ccc(O)cc2O)c2ccccc2n1,nt,nt,nt,nt,nt,i
CC(=O)c1ccc(N2CCN(c3ccccc3O)CC2)c([N+](=O)[O-])c1,i,i,i,i,98.6,i
Cn1c(Nc2ccccc2)nc2ccccc21,i,i,i,i,i,i
O=C(ON=Cc1ccc(N2CCOCC2)c([N+](=O)[O-])c1)c1ccc(F)cc1,nt,nt,nt,nt,nt,i
SMILES,NALP3 yeast inh,Calb FLC,ATG4B inh,NALP1 yeast inh,ALR inh,UCH37 inh
Cc1ccc(C(=NNc2nc3ccccc3s2)C2=C(O)c3ccccc3C2=O)cc1,nt,nt,nt,nt,nt,i
COc1ccc(C(C)NC(=S)NCc2ccc(F)cc2)cc1OC (stereo not given),i,i,i,i,i,i
Cc1cccc(-n2c(-c3ccoc3C)n[nH]c2=S)c1,i,i,i,i,91.0,i
COc1ccc(-c2nn(CCC#N)cc2C=NO)cc1,nt,nt,nt,nt,nt,i
COc1ccccc1CNC(=O)CS(=O)Cc1nc(-c2ccc(OC)c(OC)c2)oc1C (stereo not given),i,i,i,i,99,i
COc1ccccc1C(=O)NC(=O)CSc1nnc(C)s1,i,i,i,i,i,i
COc1ccc(C(=O)Nc2ccc3nc(C)c(C)nc3c2)cc1,i,i,i,i,i,i
Cn1cccc1/C=C1\SC(=Nc2ccc(O)cc2)NC1=O,i,i,i,i,99.0,i
O=C(NC(=S)N1CCN(c2ccc([N+](=O)[O-])cc2)CC1)c1ccccc1,i,i,i,i,i,i
CCOc1cc(/C=N/NC(=O)CSc2cccc3cccnc23)ccc1O,i,i,i,i,99,nt
